Results as given in ChEMBL document CHEMBL4138085, “Design, synthesis and antimicrobial evaluation of novel benzimidazole-incorporated sulfonamide analogues” (Eur J Med Chem, 2017).
Values after ≈ are worked out from the molar mass of the structure shown.

Assays:
Aspergillus flavus [1] = test: Antifungal activity against Aspergillus flavus after 24 hrs by NCCLS two fold broth microdilution method; type: functional
Method in brief: (§1)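 Two-fold serial microdilution following NCCLS. A spore suspension in sterile distilled water was prepared from one-day-old cultures grown on Sabouraud agar and adjusted to a final 1–5 × 10^3 spores/mL. DMSO stocks were diluted in RPMI 1640 to eleven concentrations (0.5–512 µg/mL), inoculated and held at 35 °C for 24 h. Growth was read visually and spectrophotometrically, MIC was the lowest concentration with complete inhibition, and runs were in triplicate.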

Escherichia coli = test: Antibacterial activity against Escherichia coli ATCC 8099 after 24 hrs by NCCLS two fold broth microdilution method; type: functional; conditions: ATCC 8099, 24 h
Method in brief: (§2)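 Two-fold serial broth microdilution in 96-well plates following NCCLS. Plates were inoculated and incubated at 37 °C for 24 h, with growth read visually and spectrophotometrically. MIC was taken as the lowest concentration giving complete growth inhibition. Run in triplicate, with a DMSO-plus-inoculum solvent control.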

Staphylococcus aureus [2] = test: Antibacterial activity against methicillin-resistant Staphylococcus aureus N315 after 24 hrs by NCCLS two fold broth microdilution method; type: functional; conditions: N315, 24 h
Method in brief: (§3)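 Two-fold serial broth microdilution per NCCLS. Chloromycin and norfloxacin as reference drugs; DMSO with inoculum, no drug, as solvent control. Incubation 37 °C for 24 h. Growth read visually and spectrophotometrically. MIC is the lowest concentration completely inhibiting growth; triplicate.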

Pseudomonas aeruginosa = test: Antibacterial activity against Pseudomonas aeruginosa ATCC 27853 after 24 hrs by NCCLS two fold broth microdilution method; type: functional; conditions: ATCC 27853, 24 h; method in brief: as §2
Bacillus subtilis = test: Antibacterial activity against Bacillus subtilis ATCC 21216 after 24 hrs by NCCLS two fold broth microdilution method; type: functional; conditions: ATCC 21216, 24 h
Method in brief: as §2, with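 “NCCLS. Compounds were dissolved in DMSO as stocks, then diluted in Mueller–Hinton broth to final concentrations of 0.5–512 µg/mL.” for “NCCLS.”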

Cyberlindnera jadinii = test: Antifungal activity against Candida utilis after 24 hrs by NCCLS two fold broth microdilution method; type: functional; conditions: Williopsis jadinii; method in brief: as §1
Staphylococcus aureus [3] = test: Antibacterial activity against Staphylococcus aureus ATCC 25923 after 24 hrs by NCCLS two fold broth microdilution method; type: functional; conditions: ATCC 25923, 24 h
Method in brief: as §2, with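 “NCCLS. Compounds were dissolved in DMSO as stocks, then diluted in Mueller–Hinton broth to final concentrations of 0.5–512 µg/mL.” for “NCCLS.”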

Candida albicans = test: Antifungal activity against Candida albicans ATCC 76615 after 24 hrs by NCCLS two fold broth microdilution method; type: functional; conditions: ATCC 76615, 24 h; method in brief: as §1
Micrococcus luteus = test: Antibacterial activity against Micrococcus luteus ATCC 4698 after 24 hrs by NCCLS two fold broth microdilution method; type: functional; conditions: NCTC 2665, 24 h
Method in brief: as §2, with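 “NCCLS. Compounds were dissolved in DMSO as stocks, then diluted in Mueller–Hinton broth to final concentrations of 0.5–512 µg/mL.” for “NCCLS.”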

Bacillus = test: Antibacterial activity against Bacillus proteus ATCC 13315 after 24 hrs by NCCLS two fold broth microdilution method; type: functional; conditions: ATCC 13315, 24 h
Method in brief: as §2, with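 “NCCLS. Compounds were dissolved in DMSO as stocks, then diluted in Mueller–Hinton broth to final concentrations of 0.5–512 µg/mL.” for “NCCLS.”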

Pichia norvegensis = test: Antifungal activity against Candida mycoderma after 24 hrs by NCCLS two fold broth microdilution method; type: functional
Saccharomyces cerevisiae = test: Antifungal activity against Saccharomyces cerevisiae after 24 hrs by NCCLS two fold broth microdilution method; type: functional; method in brief: as §1
Salmonella typhi = test: Antibacterial activity against Bacillus typhi after 24 hrs by NCCLS two fold broth microdilution method; type: functional, Salmonella enterica subsp. enterica serovar Typhi; conditions: Salmonella enterica
Method in brief: as §3, with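 “NCCLS. DMSO stocks diluted in Mueller–Hinton broth to 512, 256, 128, 64, 32, 16, 8, 4, 2, 1, 0.5 µg/mL.” for “NCCLS.”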

Aspergillus flavus [4] = test: Potency index, ratio of Fluconazole MIC to compound MIC for Aspergillus flavus; type: functional

SMILES | MIC (Aspergillus flavus [1]) [µg/mL] | MIC (Escherichia coli) [µg/mL] | MIC (Staphylococcus aureus [2]) [µg/mL] | MIC (Pseudomonas aeruginosa) [µg/mL] | MIC (Bacillus subtilis) [µg/mL] | MIC (Cyberlindnera jadinii) [µg/mL] | MIC (Staphylococcus aureus [3]) [µg/mL] | MIC (Candida albicans) [µg/mL] | MIC (Micrococcus luteus) [µg/mL] | MIC (Bacillus) [µg/mL] | MIC (Pichia norvegensis) [µg/mL] | MIC (Saccharomyces cerevisiae) [µg/mL] | MIC (Salmonella typhi) [µg/mL] | Ratio (Aspergillus flavus [4])
CCn1c(CS(=O)(=O)c2ccc(NC(C)=O)cc2)nc2ccccc21 | 64 (≈ 179 µM) | 256 (≈ 716 µM) | 128 (≈ 358 µM) | 32 (≈ 89.5 µM) | 32 (≈ 89.5 µM) | 64 (≈ 179 µM) | 128 (≈ 358 µM) | 64 (≈ 179 µM) | 128 (≈ 358 µM) | 64 (≈ 179 µM) | 256 (≈ 716 µM) | 512 (≈ 1430 µM) | 64 (≈ 179 µM) | –
Nc1ccc(S(=O)(=O)Cc2nc3ccccc3n2Cc2ccc(F)cc2)cc1 | 256 (≈ 647 µM) | 256 (≈ 647 µM) | 512 (≈ 1290 µM) | 16 (≈ 40.5 µM) | 512 (≈ 1290 µM) | 128 (≈ 324 µM) | 16 (≈ 40.5 µM) | 32 (≈ 80.9 µM) | 512 (≈ 1290 µM) | 128 (≈ 324 µM) | 512 (≈ 1290 µM) | 32 (≈ 80.9 µM) | 16 (≈ 40.5 µM) | –
CC(=O)Nc1ccc(S(=O)(=O)Cc2nc3ccccc3n2Cc2ccccc2F)cc1 | 64 (≈ 146 µM) | 256 (≈ 585 µM) | 128 (≈ 293 µM) | 128 (≈ 293 µM) | 64 (≈ 146 µM) | 32 (≈ 73.1 µM) | 512 (≈ 1170 µM) | 256 (≈ 585 µM) | 32 (≈ 73.1 µM) | 128 (≈ 293 µM) | 512 (≈ 1170 µM) | 512 (≈ 1170 µM) | 64 (≈ 146 µM) | –
CCCCCCCCCCCCCCCCCCn1c(CS(=O)(=O)c2ccc(NC(C)=O)cc2)nc2ccccc21 | 512 (≈ 880 µM) | 512 (≈ 880 µM) | 512 (≈ 880 µM) | 512 (≈ 880 µM) | 512 (≈ 880 µM) | 512 (≈ 880 µM) | 128 (≈ 220 µM) | 512 (≈ 880 µM) | 512 (≈ 880 µM) | 512 (≈ 880 µM) | 512 (≈ 880 µM) | 512 (≈ 880 µM) | 512 (≈ 880 µM) | –
CC(=O)Nc1ccc(S(=O)(=O)Cc2nc3ccccc3n2Cc2ccc(Cl)cc2)cc1 | 512 (≈ 1130 µM) | 128 (≈ 282 µM) | 512 (≈ 1130 µM) | 512 (≈ 1130 µM) | 256 (≈ 564 µM) | 512 (≈ 1130 µM) | 512 (≈ 1130 µM) | 128 (≈ 282 µM) | 128 (≈ 282 µM) | 256 (≈ 564 µM) | 32 (≈ 70.5 µM) | 64 (≈ 141 µM) | 64 (≈ 141 µM) | –
CC(=O)Nc1ccc(S(=O)(=O)Cc2nc3ccccc3n2Cc2cccc(Cl)c2)cc1 | 256 (≈ 564 µM) | 64 (≈ 141 µM) | 128 (≈ 282 µM) | 256 (≈ 564 µM) | 128 (≈ 282 µM) | 512 (≈ 1130 µM) | 32 (≈ 70.5 µM) | 512 (≈ 1130 µM) | 64 (≈ 141 µM) | 128 (≈ 282 µM) | 256 (≈ 564 µM) | 128 (≈ 282 µM) | 128 (≈ 282 µM) | –
Nc1ccc(S(=O)(=O)Cc2nc3ccccc3n2Cc2ccccc2F)cc1 | 32 (≈ 80.9 µM) | 4 (≈ 10.1 µM) | 64 (≈ 162 µM) | 512 (≈ 1290 µM) | 16 (≈ 40.5 µM) | 4 (≈ 10.1 µM) | 64 (≈ 162 µM) | 128 (≈ 324 µM) | 32 (≈ 80.9 µM) | 256 (≈ 647 µM) | 8 (≈ 20.2 µM) | 8 (≈ 20.2 µM) | 16 (≈ 40.5 µM) | 8
CCCCCCCCCCn1c(CS(=O)(=O)c2ccc(N)cc2)nc2ccccc21 | 512 (≈ 1200 µM) | 512 (≈ 1200 µM) | 512 (≈ 1200 µM) | 512 (≈ 1200 µM) | 512 (≈ 1200 µM) | 8 (≈ 18.7 µM) | 512 (≈ 1200 µM) | 512 (≈ 1200 µM) | 512 (≈ 1200 µM) | 512 (≈ 1200 µM) | 512 (≈ 1200 µM) | 512 (≈ 1200 µM) | 512 (≈ 1200 µM) | –
Nc1ccc(S(=O)(=O)Cc2nc3ccccc3n2Cc2cccc(F)c2)cc1 | 256 (≈ 647 µM) | 128 (≈ 324 µM) | 128 (≈ 324 µM) | 512 (≈ 1290 µM) | 512 (≈ 1290 µM) | 512 (≈ 1290 µM) | 512 (≈ 1290 µM) | 128 (≈ 324 µM) | 512 (≈ 1290 µM) | 256 (≈ 647 µM) | 512 (≈ 1290 µM) | 8 (≈ 20.2 µM) | 512 (≈ 1290 µM) | –
